{"source": "the RNAGym collection of RNA variant scans (doi:10.1126/science.aae0568)", "parents": {"B1": {"name": "tRNA (parent)", "chain": "GUUCCGUUGGCGUAAUGGUAACGCGUCUCCCUCCUAAGGAGAAGACUGCGGGUUCGAGUCCCGUACGGAACG"}}, "note": "This sample holds only a part of the variants without activity."}
{"variants_of": "B1", "experiment": "yeast fitness relative to wild type (ratio to wild type); higher = fitter; tRNA-Arg(CCU), competitive growth, 37 C, YPD", "outline": "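The tRNA-Arg(CCU) gene variants were made by chemical synthesis with a 3% per-site mutation rate at 69 sites and inserted at the native genomic locus of Saccharomyces cerevisiae. After pooling, the strains were competed in YPD at 37°C for 24 hours in six parallel replicates. Gene amplicons from the start population and each end population were read by 100-nucleotide paired-end sequencing, and Darwinian fitness relative to wild type was taken from genotype frequency changes. Genotypes needed ≥ 100 starting reads, and estimates < 0.5 were set to 0.5.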"}
{"variant": "A40U A57U", "yeast fitness": 0.837}
{"variant": "G41C C62G", "yeast fitness": 0.597}
{"variant": "A40G A45C C60A", "yeast fitness": "≤ 0.5"}
{"variant": "G41A A43C C49G A57G", "yeast fitness": "≤ 0.5"}
{"variant": "A40U C49G G56C", "yeast fitness": "≤ 0.5"}
{"variant": "A43C C61G", "yeast fitness": 0.66}
{"variant": "G38U G48A A70U", "yeast fitness": 0.652}
{"variant": "A40U U54A C60G G67C", "yeast fitness": 0.599}
{"variant": "G38C G48C", "yeast fitness": 0.722}
{"variant": "A43C C62A A69C", "yeast fitness": 0.633}
{"variant": "A42G C62A", "yeast fitness": 0.786}
{"variant": "A43G G50C", "yeast fitness": 0.728}
{"variant": "A40C G48C A69C", "yeast fitness": 0.57}
{"variant": "G38C A43G C62G", "yeast fitness": "≤ 0.5"}
{"variant": "A40C U54A C62U", "yeast fitness": "≤ 0.5"}
{"variant": "A42C G56A", "yeast fitness": 1.01}
{"variant": "A42U G52A G67U", "yeast fitness": 0.783}
{"variant": "A40C C60A C66U", "yeast fitness": "≤ 0.5"}
{"variant": "A43C C49A A65C", "yeast fitness": "≤ 0.5"}
{"variant": "G39A A42U", "yeast fitness": 0.767}
{"variant": "A43U C49G C55G", "yeast fitness": 0.988}
{"variant": "G39C A42U C60G C62U G67C", "yeast fitness": "≤ 0.5"}
{"variant": "G38C G50C", "yeast fitness": 0.562}
{"variant": "G38A G58C C66U", "yeast fitness": 0.588}
{"variant": "G41C C46G U59C C60U", "yeast fitness": "≤ 0.5"}
{"variant": "G39C G52A", "yeast fitness": 0.76}
{"variant": "G39C G51C", "yeast fitness": 0.568}
{"variant": "A42G A57C", "yeast fitness": 0.7}
{"variant": "G41A C55A", "yeast fitness": 0.661}
{"variant": "A42G C49U", "yeast fitness": 0.801}
{"variant": "A40U G44A", "yeast fitness": 0.981}
{"variant": "A42C A43U G67C", "yeast fitness": "≤ 0.5"}
{"variant": "A40G G63A G67A", "yeast fitness": "≤ 0.5"}
{"variant": "A40U G44A A65U", "yeast fitness": 0.51}
{"variant": "G39C C46A C60G", "yeast fitness": "≤ 0.5"}
{"variant": "A40U A42C C62U G68A", "yeast fitness": "≤ 0.5"}
{"variant": "A43C G56A", "yeast fitness": 0.949}
{"variant": "A40C G41C C49A G68C", "yeast fitness": "≤ 0.5"}
{"variant": "G41A G48C", "yeast fitness": 0.772}
{"variant": "G39A U53A C62G C66U", "yeast fitness": "≤ 0.5"}
{"variant": "A40U A45G", "yeast fitness": 0.816}
{"variant": "A40U A45U", "yeast fitness": 0.941}
{"variant": "A43C U47A", "yeast fitness": 0.732}
{"variant": "G39A U54C", "yeast fitness": 0.945}
{"variant": "G39C U47C A57C C61A U64C", "yeast fitness": "≤ 0.5"}
{"variant": "G38C G48C G63C", "yeast fitness": 0.574}
{"variant": "G39A C66U", "yeast fitness": 0.797}
{"variant": "G38C C60U G63C A65G", "yeast fitness": "≤ 0.5"}
{"variant": "A40U C49A A57G C62U", "yeast fitness": "≤ 0.5"}
{"variant": "G41C A65C", "yeast fitness": 0.794}
{"variant": "G38C G41C A42G A65G", "yeast fitness": 0.503}
{"variant": "A42U C60U A70G", "yeast fitness": 0.703}
{"variant": "G38A G58C A70U", "yeast fitness": 0.748}
{"variant": "G38C C60U C66G", "yeast fitness": "≤ 0.5"}
{"variant": "A42C A45C G48A A70G", "yeast fitness": 0.632}
{"variant": "G39A U47A C49U U54A", "yeast fitness": "≤ 0.5"}
{"variant": "A42G C62A C66U", "yeast fitness": 0.614}
{"variant": "G38C G50A G52A C55U", "yeast fitness": "≤ 0.5"}
{"variant": "A40U G44C U53G", "yeast fitness": "≤ 0.5"}
{"variant": "A43C U64C A70C", "yeast fitness": 0.989}
{"variant": "G41C A42G G51A A69C", "yeast fitness": "≤ 0.5"}
{"variant": "G39C A43G G44C A45U C49G G67C", "yeast fitness": 0.558}
{"variant": "G41C G63C A65U", "yeast fitness": "≤ 0.5"}
{"variant": "G39U A45C", "yeast fitness": 0.851}
{"variant": "G38C U64C", "yeast fitness": 0.803}
{"variant": "A40U G67U", "yeast fitness": 0.797}
{"variant": "A40U C46G G68C", "yeast fitness": "≤ 0.5"}
{"variant": "A43G G58C", "yeast fitness": 0.855}
{"variant": "A43U C61A", "yeast fitness": 0.764}
{"variant": "G41A A65C", "yeast fitness": 0.67}
{"variant": "G41C G48C A69U", "yeast fitness": 0.558}
{"variant": "G38A U54A", "yeast fitness": 0.628}
{"variant": "G38C A40U U54C", "yeast fitness": "≤ 0.5"}
{"variant": "A43U G50A G52U A69C", "yeast fitness": "≤ 0.5"}
{"variant": "G41A A65G G67A", "yeast fitness": 0.635}
{"variant": "A43U G50C A65C", "yeast fitness": 0.556}
{"variant": "A40U U54C C60A", "yeast fitness": "≤ 0.5"}
{"variant": "A40C C55A", "yeast fitness": 0.556}
{"variant": "G41C C61G", "yeast fitness": 0.793}
{"variant": "G41C G56C", "yeast fitness": 0.557}
{"variant": "A43U A65G", "yeast fitness": 1.01}
{"variant": "G39C G48C A69C", "yeast fitness": 0.57}
{"variant": "G41A A43U G51C", "yeast fitness": "≤ 0.5"}
{"variant": "A42G C46G C49U", "yeast fitness": 0.744}
